Sampled rows, rich in hits. Any-hit rate of the full collection: about 3.1%.
PAFAH1B3 inh = PAFAH1B3 (human) inhibition | Q15102 | recombinant PAFAH1B3, FP-rhodamine probe, fluorescence polarization | inhibition, % at 3.39 µM | hit rate 0.28% among 340,000;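 active means inhibition above the screen-wide average of all tested compounds plus 3 SD, cut at about 25% in these data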;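 further: 0% = enzyme with DMSO only and 100% = wells lacking PAFAH1B3 protein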
PAFAH1B2 FP inh = PAFAH1B2 (human) inhibition. P68402. recombinant PAFAH1B2, FP-rhodamine activity probe, fluorescence polarization. inhibition, % at 3.39 µM. hit rate 1.2% among 340,000;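 active means inhibition above the mean of all tested compounds plus 3 SD, cut at about 24% in these data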;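 further: 0% = enzyme with DMSO and 100% = wells lacking PAFAH1B2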
Apaf-1 inh = blocks human Apaf-1 apoptosome activity. inhibition, % at 20 µM. AID 489030. hit rate 0.71% among 330,000. reconstituted apoptosome caspase-3 activity, DEVD-Rh110 fluorescence; active means inhibition of at least 40% at 20 µM;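 further: plate controls were DMSO wells for no effect and DEVD-CHO caspase inhibitor wells for full effect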
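Material: reconstituted apoptosome with Apaf-1, cytochrome c, caspase-9, procaspase-3, dATP. Technique: Rh110 fluorescence intensity. Buffer or medium: pH 7.5 Hepes buffer with CHAPS, BSA, DTT. Times: 30 min plus 50 min, RT.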
PAFAH2 FP inh = PAFAH2 (human) inhibition; Q99487; recombinant PAFAH2, FP-rhodamine activity probe, fluorescence polarization; inhibition, % at 3.39 µM; hit rate 0.99% among 340,000;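 active means inhibition above the mean over all tested compounds plus 3 SD, cut at about 30% in these data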;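 further: inhibitors block probe labeling of enzyme so polarization drops; 0% = enzyme with DMSO and 100% = wells lacking PAFAH2 protein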
pPAFAH inh = inhibitors of human plasma PAF acetylhydrolase (pPAFAH) | Q13093 | recombinant pPAFAH, FP-rhodamine probe fluorescence polarization | inhibition, % at 3.39 µM | hit rate 1.5% among 330,000 | AID 463082;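 active means inhibition above the mean inhibition across the screen plus 3 SD, cut at about 25% in these data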;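 further: inhibitors block binding of the rhodamine activity-based probe so polarization drops; 0% = enzyme with DMSO and 100% = wells lacking pPAFAH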
The depositor's hits bear a star; / = not tested or not shown.

SMILES	PAFAH1B3 inh	PAFAH1B2 FP inh	Apaf-1 inh	PAFAH2 FP inh	pPAFAH inh
Cc1sc2nc(SCC(=O)N3CCOCC3)[nH]c(=O)c2c1-c1ccccc1	-12	-10	13	-14	6
COc1ccc(N2CCN(C(=O)CN(Cc3ccc(Cl)cc3)S(C)(=O)=O)CC2)cc1	3	1	6	-2	6
Cc1c(C(=O)OCC(=O)N(C)c2ccccc2)oc2ccccc12	-1	4	22	1	1
COc1cccc(CNC(=O)COC(=O)C23CC4CC(CC(Cl)(C4)C2)C3)c1	0	28*	4	0	5
Cc1nc2scc(C)n2c(=O)c1S(=O)(=O)Nc1ccc(OC(F)(F)F)cc1	15	10	4	4	4
COc1ccc(CCNC(=O)CSc2nnc(-c3ccco3)c(-c3ccco3)n2)cc1OC	/	/	43*	/	10
O=C(Nc1c2c(nn1-c1ccc(F)cc1)CS(=O)C2)c1ccc(S(=O)(=O)N2CCOCC2)cc1 (configuration not stated)	5	26*	1	3	-4
COC(=O)CC1=NN(c2nc3ccccc3s2)C(=O)/C1=C/N(C)C	6	-1	-1	3	3
O=C(CNC(=O)c1ccccc1Cl)NCCc1cccs1	-2	-3	-2	-1	7
Cc1c(C(=O)O)cccc1-c1ccc(/C=N/Nc2ccc(Br)cc2)o1	6	3	8	20	26*
COc1ccc2c(c1)CCc1sc(NC(=O)c3ccc(C)cc3)nc1-2	10	3	4	-5	5
CC1Oc2ccccc2N(CC(=O)NC2CCCCC2)C1=O (configuration not stated)	3	3	-6	-7	-2
CCC(C)NS(=O)(=O)c1ccc(S(=O)(=O)N(CC(=O)Nc2ccccc2)CC2CCCO2)cc1 (configuration not stated)	-5	-3	12	-2	31*
Cc1cc(CN(C)C(=O)c2ccc3nc(Cc4ccccc4F)oc3c2)on1	-2	-8	2	-1	5
CCCCN(CCO)CCCC	3	2	-3	-6	0
O=C(O)c1ccccc1N=Nc1c(O)[nH]c2ccc([N+](=O)[O-])cc12	18	9	14	37*	21
O=C(O)CN1C(=O)C(=O)N(Cc2ccc(Cl)cc2Cl)C1=O	5	25*	8	-3	6
C[C@@H]1CN([C@H](C)CO)C(=O)c2cc(NC(=O)Cc3ccccc3)ccc2O[C@H]1CN(C)Cc1ccc(Oc2ccccc2)cc1	-3	0	38	4	25*
COC(=O)CCC/C=C1/SCC(NC(=O)c2ccccc2)C1O (configuration not stated)	4	1	-9	-1	2
COc1cc2c(C#N)c(N3CCCCC3)nc(N)c2c(N)n1	12	10	97*	11	15
COc1cc(S(=O)(=O)NC(Cc2c[nH]c3ccccc23)C(=O)O)ccc1NC(C)=O (configuration not stated)	3	5	-3	-1	-7
COc1cc(/C=C2/C(=N)N3N=C(CC(=O)N4CCOCC4)SC3=NC2=O)ccc1OC(C)c1ccccc1 (configuration not stated)	-5	28*	8	0	9
Cc1ccc(N2C(=O)CCC2=O)c(C)c1	-3	1	-17	2	1
CC(O)c1nc2ccccc2n1CCCc1ccccc1 (configuration not stated)	-8	0	-6	1	34*
CC(C)N1CC=C2C(C#N)=C(N)C(C#N)(C#N)C(c3ccccc3)C2C1 (configuration not stated)	2	7	/	0	8
SMILES	PAFAH1B3 inh	PAFAH1B2 FP inh	Apaf-1 inh	PAFAH2 FP inh	pPAFAH inh
COc1ccc(Nc2nc(Nc3ccc(OC)cc3)nc(SC3=NCCS3)n2)cc1	7	1	-1	6	34*
O=C(CC1(CC(=O)N2CCOCC2)CCCC1)Nc1ccccc1	12	-6	-12	4	-2
CCN(CC)c1nc(N)c(C#N)c(CC#N)c1C#N	3	1	8	-10	-7
O=C(CCSc1ccc(F)cc1)NNC(=O)c1ccc([N+](=O)[O-])cc1	2	28*	3	0	6
COc1ccc(CCN(C)C(=O)c2ccc(COc3ccccc3)o2)cc1OC	5	4	66*	1	0
O=C1CC(=O)N(Cc2cccs2)C(=O)N1	4	10	1	-4	2
N#CCC(=O)Nc1ccc(C(=O)NCCC(c2ccccc2)c2ccccc2)cc1	-9	-7	14	-13	34*
Cc1cc(NC(=O)CSCC(=O)Nc2cc(C(F)(F)F)ccc2N2CCOCC2)no1	1	26*	-3	-5	2
N#Cc1ccccc1NC(=O)CN(Cc1ccccc1)Cc1ccccc1	5	1	20	-5	6
CCCCOC(=O)c1ccc(NS(=O)(=O)c2cc(-c3nnnn3CC)ccc2OC)cc1	9	6	11	0	28*
Cc1csc(NC(=O)c2ccco2)c1C(=O)c1ccccc1	8	3	-15	-7	26*
O=C(OCc1c(Cl)cccc1Cl)c1ccncc1	4	5	11	-5	27*
Cc1cccc(NC(=O)CN(C)S(=O)(=O)c2ccc3c(c2)n(C)c(=O)c(=O)n3C)c1C	5	5	1	4	5
CN1C(=O)C2(CCCCC2)C1c1ccccc1 (configuration not stated)	0	9	20	-1	-1
COc1ccc(NC(=O)CC2Nc3cc(C)c(C)cc3NC2=O)c([N+](=O)[O-])c1 (configuration not stated)	-5	7	16	-1	26*
CC(=O)Nc1ccc2c(c1)nc(C)n2-c1ccccc1	6	4	4	-4	2
Cc1cc(C(=O)OCC(=O)Nc2sc3c(c2C#N)CCC(C)C3)c2ccccc2n1 (configuration not stated)	1	-1	11	0	25*
CC(=O)Nn1cnc2c(c1=O)C1(CCCC1)Cc1ccccc1-2	16	25*	18	-1	7
COC(=O)c1ccc2c(c1)NC(=O)C1CCCN21 (configuration not stated)	/	/	2	/	0
Nc1c(C(=O)Nc2ccccc2F)sc2nc(-c3cccnc3)ccc12	3	5	2	2	10
O=C(c1ccc2c(=O)n(Cc3ccccc3Cl)c(=S)[nH]c2c1)N1CCOCC1	2	7	6	-1	-1
CC(C(=O)N(C)C1CCS(=O)(=O)C1)N1C(=O)/C(=C/c2ccc(F)cc2)SC1=S (configuration not stated)	1	3	12	5	-6
Cc1ccc(CCNS(=O)(=O)c2ccc3c(c2)N(C)CCO3)cc1	3	30*	2	1	10
CCn1nc(C)cc1-c1nnc(Sc2ncc([N+](=O)[O-])s2)n1C	3	0	-5	3	-1
COc1ccccc1OCCC(=O)NNC(=O)c1ccccc1F	-9	5	-11	4	1
